In ChEMBL document CHEMBL1140756, “Synthesis and antiviral activity of new dimeric inhibitors against HIV-1” (Bioorg Med Chem, 2008):

Columns and labels:
[1] = test system: Human immunodeficiency virus 1; assay: Antiviral activity against HIV1 HTLV-3B; format: functional, organism-based; conditions: Human immunodeficiency virus 1, HTLV-3B
Method in brief: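 MT-4 cells (1×10^4 per well) in RPMI 1640 with 10% FCS, exposed to serial compound dilutions (DMSO stocks at 100 mM diluted in medium), then infected with HIV-1 IIIB at an input giving complete cytopathogenicity by day 4. Incubated at 37 °C; viability read by MTT. EC50 = dose giving 50% protection; mean of at least two experiments.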

MT4 (Homo sapiens) = assay: Cytotoxicity against mock-infected human MT4 cells by MTT assay
[2] = test system: Human immunodeficiency virus 1; assay: Antiviral activity against HIV1 Y181C mutant; format: functional, organism-based
Method in brief: (§1)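 Acute infection of MT-4 cells (1×10^4 per well) with NNRTI-resistant HIV-1 stocks (K103N+Y181C A17, Y181C N119, efavirenz-selected K103R+V179D+P225H) titrated in C8166 cells by syncytia scoring. Compounds were serially diluted from 100 mM DMSO stocks. Virus input gave full cytopathogenicity at day 4, 37 °C. Read-out was protection of viability by MTT, or p24 immunoassay.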

[3] = Selectivity index, ratio of CC50 for human MT4 cells to EC50 for wild type HIV1; format: functional
Method in brief: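 CC50 from mock-infected MT-4 cells, read by MTT in parallel with the antiviral test, divided by EC50 for 50% protection from HIV-1 IIIB cytopathogenicity (MTT, day 4 input, 37 °C). Both values are means of at least two separate experiments.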

[4] = test system: Human immunodeficiency virus 1; assay: Antiviral activity against HIV1 K103N/Y181C mutant; format: functional, organism-based; method in brief: as §1
[5] = test system: Human immunodeficiency virus 1; assay: Antiviral activity against efavirenz-resistant HIV1; format: functional, organism-based; method in brief: as §1

C#CCOCn1c(Cc2cc(C)cc(C)c2)c(CC)c(=O)[nH]c1=O gave an EC50 [1] of 0.003 µM, a CC50 (MT4 (Homo sapiens)) greater than 100 µM and an EC50 [2] of 0.2 µM. For the same compound, the Ratio CC50/EC50 [3] was greater than 33300, the EC50 [4] was 1.2 µM and the EC50 [5] was 16 µM.
For CCc1c(Cc2cc(C)cc(C)c2)n(COCc2ccc(C#C[C@@]3(O)CC[C@@H]4[C@H]5CCC6=CC(=O)CC[C@H]6[C@@H]5CC[C@]43CC)cc2)c(=O)[nH]c1=O, the EC50 [1] was 0.4 µM, the CC50 (MT4 (Homo sapiens)) was greater than 100 µM and the EC50 [2] was 2.8 µM. The “Ratio CC50/EC50” value [3] was greater than 250, the EC50 [4] was greater than 100 µM and the EC50 [5] was greater than 100 µM.
CCc1c(Cc2cc(C)cc(C)c2)n(COCC#Cc2ccc(C#CCOCn3c(Cc4cc(C)cc(C)c4)c(CC)c(=O)[nH]c3=O)cc2)c(=O)[nH]c1=O showed an EC50 [1] of 2.8 µM, a CC50 (MT4 (Homo sapiens)) of 85 µM and an EC50 [2] greater than 85 µM. The “Ratio CC50/EC50” value [3] was 30, the EC50 [4] was greater than 85 µM and the EC50 [5] was greater than 85 µM.
With CCc1c(Cc2cc(C)cc(C)c2)n(COCc2cn([C@H]3C[C@H](n4cc(C)c(=O)[nH]c4=O)O[C@@H]3CO)nn2)c(=O)[nH]c1=O the CC50 (MT4 (Homo sapiens)) was greater than 100 µM, the EC50 [2] was 8 µM and the “Ratio CC50/EC50” value [3] was greater than 1250. It also gave an EC50 [4] of 27 µM and an EC50 [5] of 26 µM.
Compound CC[C@@]12CC[C@H]3C4CCC(=O)C=C4CC[C@@H]3[C@H]1CC[C@]2(O)C#CC#C[C@@]1(O)CC[C@@H]2[C@H]3CCC4=CC(=O)CCC4[C@@H]3CC[C@]21CC (some centres undefined) has an EC50 [1] greater than 28 µM, a CC50 (MT4 (Homo sapiens)) of 28 µM and an EC50 [2] greater than 28 µM. For the same compound, the “Ratio CC50/EC50” value [3] was 1, the EC50 [4] was greater than 28 µM and the EC50 [5] was greater than 28 µM.
Work on CCc1c(Cc2cc(C)cc(C)c2)n(COCC#CC#CCOCn2c(Cc3cc(C)cc(C)c3)c(CC)c(=O)[nH]c2=O)c(=O)[nH]c1=O yielded an EC50 [1] of 0.5 µM, a CC50 (MT4 (Homo sapiens)) of 9 µM and an EC50 [2] greater than 9 µM. The “Ratio CC50/EC50” value [3] was 18, the EC50 [4] was greater than 9 µM and the EC50 [5] was greater than 9 µM.
CCc1c(Cc2cc(C)cc(C)c2)n(COCC#Cc2ccc(I)cc2)c(=O)[nH]c1=O showed an EC50 [1] of 0.2 µM, a CC50 (MT4 (Homo sapiens)) of 44 µM and an EC50 [2] of 10 µM. For the same compound, the “Ratio CC50/EC50” value [3] was 220, the EC50 [4] was greater than 44 µM and the EC50 [5] was greater than 44 µM.
With CCc1c(Cc2cc(C)cc(C)c2)n(COCc2ccc(I)cc2)c(=O)[nH]c1=O the EC50 [1] was 0.007 µM, the CC50 (MT4 (Homo sapiens)) was 19 µM and the EC50 [2] was 0.1 µM. The “Ratio CC50/EC50” value [3] was 2714, the EC50 [4] was 0.9 µM and the EC50 [5] was 0.8 µM.
C#CCOCn1c(Cc2ccccc2C)c(CC)c(=O)[nH]c1=O gave an EC50 [1] of 0.4 µM, a CC50 (MT4 (Homo sapiens)) of 33 µM and an EC50 [2] greater than 33 µM. The “Ratio CC50/EC50” value [3] was 82, the EC50 [4] was greater than 33 µM and the EC50 [5] was greater than 33 µM.
CCc1c(Cc2ccccc2C)n(COCC#CC#CCOCn2c(Cc3ccccc3C)c(CC)c(=O)[nH]c2=O)c(=O)[nH]c1=O showed an EC50 [1] greater than 8 µM, a CC50 (MT4 (Homo sapiens)) of 8 µM and an EC50 [2] greater than 8 µM. For the same compound, the “Ratio CC50/EC50” value [3] was 1, the EC50 [4] was greater than 8 µM and the EC50 [5] was greater than 8 µM.
In the case of CCc1c(Cc2cc(C)cc(C)c2)n(COCC#Cc2ccc(COCn3c(Cc4cc(C)cc(C)c4)c(CC)c(=O)[nH]c3=O)cc2)c(=O)[nH]c1=O, the EC50 [1] is reported as 0.3 µM, the CC50 (MT4 (Homo sapiens)) is reported as 16 µM and the EC50 [2] is reported as 4 µM. For the same compound, the “Ratio CC50/EC50” value [3] was 53, the EC50 [4] was greater than 16 µM and the EC50 [5] was greater than 16 µM.
Compound O=C1Nc2ccc(Cl)cc2[C@@](C#CC2CC2)(C(F)(F)F)O1 [EFAVIRENZ] has a CC50 (MT4 (Homo sapiens)) of 30 µM, an EC50 [2] of 0.008 µM and an EC50 [4] of 0.3 µM.
For CCOCn1c(Cc2ccccc2)c(C(C)C)c(=O)[nH]c1=O [EMIVIRINE], the EC50 [1] was 0.03 µM, the CC50 (MT4 (Homo sapiens)) was greater than 100 µM and the EC50 [2] was 20 µM. The “Ratio CC50/EC50” value [3] was greater than 3333, the EC50 [4] was greater than 100 µM and the EC50 [5] was 100 µM.
